The text below walks through data of ChEMBL document CHEMBL1141931, “Synthesis and evaluation of new antimalarial phenylurenyl chalcone derivatives” (J Med Chem, 2005).

The test system of experiment [1] is Plasmodium falciparum. Briefly: Inhibitory concentration against Plasmodium falciparum. It is filed as functional, organism-based. A digest of the protocol:
(§1)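 Chloroquine-resistant P. falciparum cultures were exposed to a range of compound concentrations for 48 h, starting at the ring stage. New ring forms were counted by FACS (flow cytometry), and parasitemia was compared with untreated controls to derive IC50.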

For experiment [2], the species on record is Mus musculus. Briefly: Inhibition of hemoglobin hydrolysis in mice (Mus musculus) infected with Plasmodium berghei at 100 uM. It is filed as functional.
Experiment [3] concerns the target T1, Histidine-rich protein PFHRP-II (Plasmodium falciparum) (UniProt P05227).
T1 sequence (whole entry): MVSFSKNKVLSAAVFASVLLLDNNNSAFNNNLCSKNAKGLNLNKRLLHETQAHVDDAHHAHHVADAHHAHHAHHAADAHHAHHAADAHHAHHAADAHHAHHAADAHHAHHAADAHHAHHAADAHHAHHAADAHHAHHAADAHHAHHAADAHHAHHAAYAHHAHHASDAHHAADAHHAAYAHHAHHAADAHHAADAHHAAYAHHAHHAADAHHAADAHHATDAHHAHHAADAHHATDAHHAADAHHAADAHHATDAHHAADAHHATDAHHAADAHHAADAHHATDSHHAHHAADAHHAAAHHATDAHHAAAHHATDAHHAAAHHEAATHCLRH
Particulars: Plasmodium berghei; 100 uM.

Experiment [4] has as its system Plasmodium falciparum. Nature of the experiment: Inhibitory concentration against Plasmodium falciparum in FACS. In kind it is functional, organism-based. The essentials:
as §1

Experiment [5] addresses T2, Falcipain 2 (Plasmodium falciparum, UniProt Q9N6S8).
T2 sequence (Q9N6S8 whole entry): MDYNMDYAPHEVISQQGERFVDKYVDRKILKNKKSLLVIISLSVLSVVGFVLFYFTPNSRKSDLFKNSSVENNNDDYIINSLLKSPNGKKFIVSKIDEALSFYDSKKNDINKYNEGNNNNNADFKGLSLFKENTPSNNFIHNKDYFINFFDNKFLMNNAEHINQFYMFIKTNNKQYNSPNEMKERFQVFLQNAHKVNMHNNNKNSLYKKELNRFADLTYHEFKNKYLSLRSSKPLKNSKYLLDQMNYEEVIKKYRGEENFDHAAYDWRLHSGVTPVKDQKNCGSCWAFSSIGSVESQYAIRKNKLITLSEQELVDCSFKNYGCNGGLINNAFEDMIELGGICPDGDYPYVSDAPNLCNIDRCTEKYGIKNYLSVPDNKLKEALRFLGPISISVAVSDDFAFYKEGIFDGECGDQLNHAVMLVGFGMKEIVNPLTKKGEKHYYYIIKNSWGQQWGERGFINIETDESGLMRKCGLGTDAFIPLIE
Briefly: Inhibitory concentration against recombinant Falcipain-2.

For experiment [6], the species on record is Mus musculus. Nature of the experiment: Inhibition of hemoglobin hydrolysis in mice (Mus musculus) infected with Plasmodium berghei at 5 uM. In kind it is functional.
For experiment [7], the target named is T2, Falcipain 2. Nature of the experiment: Inhibitory concentration against falcipain-2; No significant effect impaired solubility.
The species named for experiment [8] is Mus musculus. Nature of the experiment: Inhibition of hemoglobin hydrolysis in mice (Mus musculus) infected with Plasmodium berghei at 10 uM. In kind it is functional.

As to `COc1ccc(/C=C/C(=O)c2cccc(NC(=O)Nc3ccccc3)c2)cc1OC`, the IC50 (in general, the point on the concentration scale where inhibition reaches its midpoint) in experiment [1] is greater than 10 µM.
The same measure, in the same setting: under `O=C(Nc1ccccc1)Nc1cccc(C(=O)/C=C/c2ccc(F)cc2)c1` stands greater than 10 µM.
On the same count and under the same terms, under `COc1ccc(/C=C/C(=O)c2ccc(NC(=O)Nc3ccc(Cl)cc3)cc2)cc1` stands greater than 10 µM.
Same read-out and setting: under `CN(C)c1ccc(/C=C/C(=O)c2cccc(NC(=O)Nc3ccccc3)c2)cc1` stands greater than 10 µM.
In the case of `CCN(CC)CCCC(C)Nc1ccnc2cc(Cl)ccc12` (centres undefined) [CHLOROQUINE], the Inhibition – broadly, how much of the control response was suppressed – in experiment [2] was determined as 5.15%. Moreover, the inhibition (in general, the relative decrease from the control value, in per cent) in experiment [3] came out at 86.6%.
In the case of `O=C(Nc1ccc(Cl)cc1)Nc1ccc(C(=O)/C=C/c2ccc(Cl)cc2Cl)cc1`, the IC50 in experiment [4] was 5 µM; in experiment [5], 2.5 µM. Also, in experiment [6], the Inhibition is listed as 60.31%.
In the case of `COc1cc(/C=C/C(=O)c2ccc(NC(=O)Nc3ccccc3)cc2)cc(OC)c1OC`, in experiment [1], the IC50 was greater than 10 µM.
As to `COc1ccc(/C=C/C(=O)c2ccc(NC(=O)Nc3ccccc3)cc2)c(OC)c1`, in experiment [1], the IC50 was greater than 10 µM.
As for `O=C(Nc1ccc(Cl)cc1)Nc1ccc(C(=O)/C=C/c2ccc(Cl)cc2)cc1`, the IC50 in experiment [4] turned out to be 10 µM; in experiment [5], 2.6 µM.
Turning to `O=C(Nc1ccccc1)Nc1cccc(C(=O)/C=C/c2ccc(Br)cc2)c1`, the IC50 in experiment [4] is 2.1 µM; in experiment [7] it was “No significant effect”. The Inhibition in experiment [6] came to 66.58%.
`O=C(Nc1ccccc1)Nc1ccc(C(=O)/C=C/c2ccc(Cl)cc2Cl)cc1` showed an IC50 in experiment [1] greater than 10 µM.
In experiment [1], `O=C(Nc1ccccc1)Nc1ccc(C(=O)/C=C/c2ccc(Cl)cc2)cc1` displayed an IC50 greater than 10 µM.
Turning to `COc1ccc(NC(=O)Nc2ccc(C(=O)/C=C/c3cc(OC)c(OC)c(OC)c3)cc2)cc1`, in experiment [1], the IC50 is greater than 10 µM.
The same measure, in the same setting: under `COc1ccc(NC(=O)Nc2ccc(C(=O)/C=C/c3ccc(OC)cc3OC)cc2)cc1` stands greater than 10 µM; under `Cc1ccc(/C=C/C(=O)c2ccc(NC(=O)Nc3ccccc3)cc2)cc1`, greater than 10 µM.
As to `COc1cc(/C=C/C(=O)c2cccc(NC(=O)Nc3ccccc3)c2)cc(OC)c1OC`, the results for the IC50 in experiment [4] and in experiment [7] were 1.76 µM and “No significant effect”, respectively. In experiment [6], this compound showed an Inhibition of 51.45%.
On to `O=C(Nc1ccc(Cl)cc1)Nc1ccc(C(=O)/C=C/c2ccc(F)cc2F)cc1`, for which the values for the 50% inhibitory concentration (IC50) in experiment [4] and in experiment [5] were 8 µM and 2.6 µM, respectively. Besides, the Inhibition in experiment [6] was 33.04%.
On to `O=C(Nc1ccccc1)Nc1cccc(C(=O)/C=C/c2ccc3c(c2)OCO3)c1`, for which the IC50 in experiment [1] is greater than 10 µM.
With `Cc1ccc(/C=C/C(=O)c2ccc(NC(=O)Nc3ccc(Cl)cc3)cc2)cc1`, in experiment [1], the IC50 is greater than 10 µM.
Same read-out and setting: then `COc1cccc(/C=C/C(=O)c2cccc(NC(=O)Nc3ccccc3)c2)c1OC`, with greater than 10 µM; and `COc1ccc(/C=C/C(=O)c2cccc(NC(=O)Nc3ccccc3)c2)c(OC)c1`, with greater than 10 µM.
Turning to `O=C(Nc1ccc(Cl)cc1)Nc1ccc(C(=O)/C=C/c2ccc3c(c2)OCO3)cc1`, the IC50 was 10 µM in experiment [4] and 2.5 µM in experiment [5].
The corresponding values for `COc1cc(/C=C/C(=O)c2ccc(NC(=O)Nc3ccc(Cl)cc3)cc2)cc(OC)c1OC` are 3 µM and 1.8 µM.
For `COc1ccc(NC(=O)Nc2ccc(C(=O)/C=C/c3ccc4c(c3)OCO4)cc2)cc1`, in experiment [1], the IC50 is greater than 10 µM.
As for `COc1ccc(NC(=O)Nc2ccc(C(=O)/C=C/c3ccc(Cl)cc3Cl)cc2)cc1`, the IC50 in experiment [1] was greater than 10 µM.
As for `Cc1ccc(/C=C/C(=O)c2cccc(NC(=O)Nc3ccccc3)c2)cc1`, the results for the concentration for half-maximal inhibition (IC50) in experiment [4] and in experiment [7] were 2.74 µM and “No significant effect”, respectively. Besides, in experiment [6], the Inhibition is listed as 74.93%.
For `O=C(Nc1ccccc1)Nc1cccc(C(=O)/C=C/c2ccc(Cl)cc2Cl)c1`, the IC50 is 2.14 µM in experiment [4] and “No significant effect” in experiment [7]. This compound showed an Inhibition in experiment [6] of 60.72%.
Take `O=C(Nc1ccccc1)Nc1cccc(C(=O)/C=C/c2ccccc2)c1`: in experiment [1], the IC50 was greater than 10 µM.
With `COc1ccc(NC(=O)Nc2ccc(C(=O)/C=C/c3ccc(F)cc3)cc2)cc1`, the IC50 in experiment [1] was greater than 10 µM.
`COc1ccc(NC(=O)Nc2ccc(C(=O)/C=C/c3ccc(Cl)cc3)cc2)cc1` came in with an IC50 in experiment [1] greater than 10 µM.
The same measure, in the same setting: then `COc1ccc(NC(=O)Nc2ccc(C(=O)/C=C/c3ccc(F)cc3F)cc2)cc1`, with greater than 10 µM.
The same measure, in the same setting: then `COc1ccc(NC(=O)Nc2ccc(C(=O)/C=C/c3ccccc3)cc2)cc1`, with greater than 10 µM.
For the compound `O=C(Nc1ccc(Cl)cc1)Nc1ccc(C(=O)/C=C/c2ccccc2)cc1`, the IC50 in experiment [4] is 9 µM; in experiment [5], 3.8 µM.
For the compound `O=C(Nc1ccccc1)Nc1ccc(C(=O)/C=C/c2ccc(F)cc2)cc1`, the IC50 in experiment [1] was greater than 10 µM.
On to `CC(C)C[C@H](NC(=O)[C@H]1O[C@@H]1C(=O)O)C(=O)NCCCCN=C(N)N` [E-64], for which the IC50 was 2.5 µM in experiment [4] and 0.058 µM in experiment [5].
For `CC(C)CC(=O)N[C@H](C(=O)N[C@H](C(=O)N[C@@H](CC(C)C)[C@@H](O)CC(=O)N[C@@H](C)C(=O)N[C@@H](CC(C)C)[C@@H](O)CC(=O)O)C(C)C)C(C)C` [PEPSTATIN], the Inhibition in experiment [8] is given as 91.91%.
In experiment [1], `O=C(Nc1ccccc1)Nc1cccc(C(=O)/C=C/c2ccc(F)cc2F)c1` came in with an IC50 greater than 10 µM.
In experiment [1], `COc1ccc(NC(=O)Nc2ccc(C(=O)/C=C/c3ccc(C)cc3)cc2)cc1` registered a half-inhibitory concentration (IC50) greater than 10 µM.
The same measure, in the same setting: under `O=C(Nc1ccccc1)Nc1ccc(C(=O)/C=C/c2ccccc2)cc1` stands greater than 10 µM; under `COc1ccc(/C=C/C(=O)c2cccc(NC(=O)Nc3ccccc3)c2)cc1`, greater than 10 µM.
Regarding `CC(=O)N[C@@H](CC(C)C)C(=O)N[C@@H](CC(C)C)C(=O)N[C@H](C=O)CCCNC(=N)N` [LEUPEPTIN], the half-inhibitory concentration (IC50) came to 6.26 µM in experiment [4] and 0.0058 µM in experiment [5]. Besides, the Inhibition in experiment [8] came to 87.02%.
In experiment [1], `O=C(Nc1ccc(Cl)cc1)Nc1ccc(C(=O)/C=C/c2ccc(F)cc2)cc1` had an IC50 greater than 10 µM.
The same measure, in the same setting: under `COc1ccc(/C=C/C(=O)c2ccc(NC(=O)Nc3ccc(OC)cc3)cc2)cc1` stands greater than 10 µM; under `COc1ccc(/C=C/C(=O)c2ccc(NC(=O)Nc3ccc(Cl)cc3)cc2)c(OC)c1`, greater than 10 µM; under `O=C(Nc1ccccc1)Nc1ccc(C(=O)/C=C/c2ccccn2)cc1`, greater than 10 µM.
On to `O=C(Nc1ccccc1)Nc1cccc(C(=O)/C=C/c2ccc(Cl)cc2)c1`, for which the IC50 in experiment [1] is greater than 10 µM.
The compound `O=C(Nc1ccccc1)Nc1ccc(C(=O)/C=C/c2ccc3c(c2)OCO3)cc1` registered an IC50 in experiment [1] greater than 10 µM.
Turning to `COc1ccc(/C=C/C(=O)c2ccc(NC(=O)Nc3ccccc3)cc2)cc1`, the IC50 in experiment [1] was greater than 10 µM.
Turning to `O=C(Nc1ccccc1)Nc1ccc(C(=O)/C=C/c2ccc(F)cc2F)cc1`, in experiment [1], the IC50 was greater than 10 µM.
